According to article PMC4258470 (Journal of molecular biology, 2014):

How the values were obtained:
[1] = target: T1, TAZ2 domain of CBP (residues 1764–1855) (Mus musculus, UniProt P45481); experiment: 1H-15N HSQC NMR titration of 15N-TAZ2; type: binding; settings: TAZ2 vs TAZ1 of CBP; fluorescence and NMR
T1 sequence (P45481 1764-1855): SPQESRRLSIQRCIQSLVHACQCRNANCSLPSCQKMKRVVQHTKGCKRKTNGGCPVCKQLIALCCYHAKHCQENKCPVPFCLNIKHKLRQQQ

[2] = test system: pRb acetylation in BJ cells; experiment: In-cell pRb acetylation assay; type: cell-based, human; settings: retroviral transduction, vs control vector (BP)
How it was run: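 Human BJ foreskin fibroblasts (DMEM, 10% calf serum) stably transduced with LXSN control vector or E7 retrovirus and selected in 600 μg/ml G418. Lysed by sonication in NETN containing butyrate, TSA, phosphatase and protease inhibitors. Anti-pRb IP from 0.8–1.0 mg extract, SDS-PAGE, blots probed for acetyl-lysine and pRb, ECL. Background-corrected AcK/pRb band ratio normalised to vector, mean of two independent experiments.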

[3] = test system: TAZ2 domain of CBP with pRb-AB; experiment: 1H-15N HSQC NMR of 15N-TAZ2 with E7; type: binding, mouse; settings: 15N-TAZ2:E7:pRb-AB 1:0.25:1; NMR buffer pH 6.8
pRb in BJ cells = experiment: pRb level by Western blot, BJ cells; type: cell-based, human; settings: retroviral transduction, vs control vector (BP); lysates and IP
How it was run: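 Human BJ fibroblasts (DMEM, 10% calf serum) retrovirally transduced with LXSN control vector or E7 and G418-selected (600 μg/ml). Sonicated in NETN buffer with phosphatase, deacetylase and protease inhibitors. Both lysates and anti-pRb immunoprecipitates (0.8–1.0 mg extract) resolved on 7–8% SDS-PAGE and Western blotted with anti-pRb, ECL detection.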

[4] = target: T1, TAZ2 domain of CBP (residues 1764–1855); experiment: Fluorescence anisotropy, competition with ppE7; type: binding; settings: phosphorylated vs non-phosphorylated (Table 1)
[5] = test system: p53 transcriptional activity; settings: in cells; cited from earlier work
p130 = settings: in vitro; cited from earlier work
p300 TAZ1 domain = settings: read-out: affinity measured by sedimentation equilibrium for p300 TAZ1; 4°C; cited from earlier work
[6] = test system: HPV E2 transcriptional activity; settings: cited from earlier work
pRb in MEF cells = experiment: pRb level by Western blot, MEF cells; type: cell-based, mouse; settings: floxed CBP/p300 MEF, prior to Cre
How it was run: (§1)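 Primary mouse embryonic fibroblasts homozygous for floxed CBP and p300 alleles, grown in DMEM with 10% calf serum, stably transduced with LXSN-E7 retrovirus and selected in 600 μg/ml G418. Lysed in NETN with inhibitors. pRb immunoprecipitated from 0.8–1.0 mg extract, 7–8% SDS-PAGE, PVDF blots probed with anti-pRb or anti-acetyl-lysine, ECL.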

cellular transformation = settings: epithelial cells, E7 alone; cited from earlier work
[7] = test system: N-terminal region of p300, encompassing the TAZ1 (or CH1) domain; settings: buffer containing 2.5 mM EDTA; cited from earlier work
[8] = test system: pRb acetylation in MEF cells; experiment: In-cell pRb acetylation assay, MEF cells; type: cell-based, mouse; settings: for pRb acetylation, MEF cells before Cre treatment: floxed CBP/p300 MEF, prior to Cre
How it was run: as §1

TAZ2 domain of CBP = experiment: In vitro GB1 pulldown, TAZ2; type: binding, mouse; settings: H6GB1 alone as negative control; legend refers to TAZ1 and TAZ2
pocket domain of pRb = settings: read-out: Kd for pRb; pRb pocket domain (pRb-AB); cited from earlier work

Question: For “16-E7(1-51): construct containing the disordered CR1 and CR2 domains, residues M1-H51, of HPV16 E7”, which “tighter binding to TAZ2 than to TAZ1” value [1] is on record?
Answer: The value was ~ 1000 -fold.

Question: What about the “pRb acetylation, BJ cells” value [2] of the same substance?
Answer: Its value is “comparable to control cells”.

Question: And the “ternary complex (TAZ2:E7:pRb-AB) formation by NMR” value [3]?
Answer: The value was “unable to support ternary complex formation”.

Question: And the “pRb level, BJ cells” value (pRb in BJ cells)?
Answer: The value was “comparable to control cells”.

Question: And the “enhancement of binding to TAZ2 by CKII phosphorylation of Ser31 and Ser32” value [4]?
Answer: The value was 3 -fold.

Question: What does the source list for “E7(1-98): full length high-risk HPV16 E7 (residues 1-98), homodimer”?
Answer: inhibition of p53 transcriptional activity [5]: inhibit p53 transcriptional activity in cells; enhancement of p300-mediated acetylation of p130 (p130): enhances p300-mediated acetylation of the retinoblastoma protein family member p130; Kd (p300 TAZ1 domain): 900 to 3500 nM; repression of HPV E2 transcriptional activity [6]: represses HPV E2 transcriptional activity; pRb level, MEF cells before Cre treatment (pRb in MEF cells): significantly decreased levels of pRb; pRb acetylation, BJ cells ([2]; listed as E7): increased levels of acetylation; pRb acetylation, BJ cells ([2]; listed as full-length E7): enhanced; pRb acetylation, BJ cells ([2]; listed as full-length HPV16 E7): Enhanced acetylation of pRb; transformation and immortalization (cellular transformation): sufficient to transform and immortalize epithelial cells, albeit with lower efficiency; pRb level, BJ cells (pRb in BJ cells): decreased levels of pRb; interaction with p300 regions in GST pulldown [7]: interacts most strongly with the N-terminal region of p300, encompassing the TAZ1 (or CH1) domain; E7-induced pRb acetylation, MEF cells lacking CBP/p300 ([8]; Cre-treated MEF cells, listed as full-length HPV16 E7): acetylation levels were substantially decreased in CBP/p300^−/− cells; pRb acetylation, MEF cells before Cre treatment ([8]; listed as E7): increased levels of pRb acetylation; pRb acetylation, MEF cells before Cre treatment ([8]; listed as full-length HPV16 E7): Enhanced acetylation of pRb

Question: With “STAT1(710-750): STAT1 residues 710-750, positive control (SEVHPSRLQTTDNLLPMSPEEFDEVSRIVGSVEFDSMMNTV)” as the substance, how does the “pulldown signal vs H6GB1 background” value (TAZ2 domain of CBP) read?
Answer: The value was “bind significantly above the background signal”.

Question: With “p53(13-61): p53 residues 13-61, positive control” as the substance, how does the “pulldown signal vs H6GB1 background” value (TAZ2 domain of CBP) read?
Answer: The value was “bind significantly above the background signal”.

Question: With “pp16-E7(1-51): HPV16 E7(1-51) phosphorylated by casein kinase II (CKII) at serines 31 and 32” as the substance, how does the Kd (pocket domain of pRb) read?
Answer: The Kd was 2 nM.
